# KCNQ1 inh: inhibitors of human KCNQ1 channel, primary screen, cell-based, thallium flux, high-throughput; Potassium voltage-gated channel subfamily KQT member 1 (Homo sapiens), P51787; CHO-K1 KCNQ1, FluxOR thallium flux fluorescence; hits give high values; B-score at 10 µM; 1.3% of 310,000 active;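 active = compounds whose thallium flux B-score, printed positive for inhibition, exceeds three library SD while starting fluorescence stays within three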;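 note: channel opened by potassium depolarization with thallium stimulus after 20 min compound exposure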
# Target sequence (P51787 whole entry, looked up): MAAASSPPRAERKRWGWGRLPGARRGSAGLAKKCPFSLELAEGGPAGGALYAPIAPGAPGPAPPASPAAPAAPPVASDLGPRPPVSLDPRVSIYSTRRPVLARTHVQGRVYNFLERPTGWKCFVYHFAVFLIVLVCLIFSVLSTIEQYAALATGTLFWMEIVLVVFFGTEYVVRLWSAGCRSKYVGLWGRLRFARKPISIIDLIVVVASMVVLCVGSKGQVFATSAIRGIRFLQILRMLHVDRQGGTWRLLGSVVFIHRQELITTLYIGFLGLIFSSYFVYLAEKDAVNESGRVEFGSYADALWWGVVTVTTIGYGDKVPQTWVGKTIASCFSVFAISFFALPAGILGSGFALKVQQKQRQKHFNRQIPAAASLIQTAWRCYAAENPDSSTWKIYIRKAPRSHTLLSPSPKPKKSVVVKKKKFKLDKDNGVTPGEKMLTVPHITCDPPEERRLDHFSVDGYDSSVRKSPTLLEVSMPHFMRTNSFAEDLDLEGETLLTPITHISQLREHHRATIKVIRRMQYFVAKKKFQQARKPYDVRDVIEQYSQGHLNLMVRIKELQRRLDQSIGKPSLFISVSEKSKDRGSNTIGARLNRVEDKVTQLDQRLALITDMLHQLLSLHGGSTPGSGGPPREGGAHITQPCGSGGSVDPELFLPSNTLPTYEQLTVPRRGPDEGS
# KCNK3 inh: human KCNK3 channel inhibitors, primary screen, CHO cells, FluxOR thallium flux, B-score; FluxOR fluorescence; hits give low values; B-score at 10 µM; 0.84% of 340,000 active; Potassium channel subfamily K member 3 (Homo sapiens), O14649;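 active = B-score under library mean minus 4 SD, starting fluorescence ratio at most library mean plus 5 SD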;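 note: more negative B-score means stronger inhibition of thallium flux through KCNK3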
# Kir21 inh: inhibitors of mouse Kir2.1 inward-rectifier potassium channel. Inward rectifier potassium channel 2 (Mus musculus), P35561. HEK293-Kir2.1, FluxOR thallium flux fluorescence; hits give low values. B-score at 10 µM. 0.85% of 310,000 active;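 active = fluorescence ratio B-score at or below minus 3 SD of library scores, with starting-brightness B-score within 2 SD, cut at about -4.2 in these data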;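 note: channel flux triggered by added potassium and thallium sulfate stimulus; B-score of peak minus minimum fluorescence over baseline after thallium stimulus; more negative B-score means stronger Kir2.1 block with less thallium influx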
# hERG protect: hERG rescue from dofetilide block, primary screen, cell-based, CHO-hERG, FluxOR thallium flux, dofetilide IC70 | activation (rescue from dofetilide block), less the hit threshold, % at 10 µM | dofetilide IC70 present | 0.51% of 310,000 active | Voltage-gated inwardly rectifying potassium channel KCNH2 (Homo sapiens), Q12809;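 active = activation above the mean of controls blocked by dofetilide plus 5 SD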;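 note: thallium influx through hERG after potassium depolarization seen as dye fluorescence rise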
# KCNQ1 act: potentiators or activators of KCNQ1 channel, primary screen, cell-based, thallium flux, high-throughput. B-score at 10 µM. 0.35% of 310,000 active. CHO-K1 KCNQ1, thallium flux FluxOR fluorescence; hits give high values;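 active = fluorescence ratio B-score, a plate-corrected score, at least three library SD, with initial intensity B-score within 5 SD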
#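 assay system = KCNQ1-transfected CHO-K1 cells | medium = assay buffer with matched DMSO | probe or stimulus = depolarizing K+/Tl+ stimulus, K2SO4 and Tl2SO4 each 12.5 mM in 5x stock | dosing = single dose | incubation = dye 90 min, compound 20 min, room temperature | detection = kinetic FluxOR fluorescence, 10 s baseline plus 110 s post-stimulus | evaluation = ratio B score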
# KCNK9 inh: KCNK9 potassium channel inhibitors, primary screen, HEK293 cells, thallium flux; Potassium channel subfamily K member 9 (Homo sapiens), Q9NPC2; FluxOR thallium flux fluorescence; hits give low values; B-score at 10 µM; 1.2% of 310,000 active; AID 488922, 2010;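 active = ratio B-score over 3 SD below the library mean, with starting fluorescence within 5 SD of its mean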;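 note: negative B-score means less thallium flux so channel inhibition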
# Numbers stand for hits; – = inactive; · = not tested or not shown; ! = a repeat was not active. The list is not random: actives were taken first. Their share in the collection is about 3.7%.
SMILES,KCNQ1 inh,KCNK3 inh,Kir21 inh,hERG protect,KCNQ1 act,KCNK9 inh
Cc1ccccc1N(C(=O)c1cccs1)c1nc2ccccc2s1,7,–,–,–,–,–
c1ccc(Cc2nc3ccccc3n2Cc2ccccc2)cc1,–,–,-7.2,–,–,–
CC(C)CCNC(=O)CCn1c(=S)oc2ccccc21,–,–,–,–,–,–
COc1cc(N)c(Cl)cc1C(=O)OCC(=O)NC(=O)NCc1ccco1,·,–,·,·,·,·
O=C(COc1ccccc1F)N1CCCc2ccccc21,–,–,–,–,–,–
COc1cccc(CC2(CO)CCCN(Cc3cc4ccccc4[nH]3)C2)c1 (configuration not stated),–,–,-4.2,–,–,–
C=CCN(c1nc(C)cc(OC)n1)S(=O)(=O)c1ccc(C)cc1,–,–,–,–,–,–
O=C(O)c1ccc(-c2noc(-c3ccc(F)cc3)n2)cc1,–,–,–,–,–,–
CCC1=NN2C(=N)/C(=C\c3cccn3-c3ccc(Br)cc3)C(=O)N=C2S1,–,–,–,–,–,–
Nc1cc(=O)[nH]c2nnc(SCC(=O)Nc3cccc4ccccc34)n12,–,–,–,–,–,–
CCNC(=S)N/N=C1\C(=O)c2cccc3cccc1c23,–,–,–,7.9,9,–
O=C(Nc1cccc(C(F)(F)F)c1)C(SCCO)c1ccccc1 (configuration not stated),–,–,–,–,–,-7.4
CC(=O)Nc1c(C)ccc(S(N)(=O)=O)c1C,–,–,–,–,–,–
Cc1cc(OCc2cc(C(=O)N(C)Cc3ccccn3)no2)cc(C)c1Cl,–,–,–,–,–,–
CN(C)c1ccc(-c2ccc3c(=O)c4ccccc4n(C)c3c2)cn1,–,–,–,–,–,–
C=CCC(C)(NCc1ccccc1)c1ccc(C)cc1 (configuration not stated),–,–,-4.88,–,–,–
COc1ccc(S(=O)(=O)NCCC(=O)Nc2ccc(C)cc2)cc1,–,–,–,–,–,–
CCOc1ccc(C(=O)Nc2cccc3cccnc23)cc1,–,–,–,–,–,–
CC(=O)c1c(N2CCN(C)CC2)[nH]c(-c2ccccc2)nc1=S,–,–,–,–,–,–
Cn1c2ccccc2c(=O)c2ccc(C#Cc3ccc(N)cc3)cc21,–,–,–,–,–,-7.34
CCCCCn1c(=N)n(CC(O)COc2ccccc2OC)c2ccccc21 (configuration not stated),7!,–,-4.3!,–,–,–
CC(C)(C)NCC(=O)N/N=C/c1ccc(OCc2ccccc2)cc1,–,–,-4.31,–,–,–
O=C(Nc1ccc(C(=O)Oc2ccccc2)c(O)c1)c1ccco1,–,–,–,–,–,-7.2
COc1ccc(N2CCN(C(=O)c3cccc(S(=O)(=O)N4CCc5ccccc54)c3)CC2)cc1,·,–,·,·,·,·
CCN1CCN(Cc2c(C)[nH]c3ccc(C(=O)OC)cc3c2=O)CC1,–,–,–,5.6,–,–
SMILES,KCNQ1 inh,KCNK3 inh,Kir21 inh,hERG protect,KCNQ1 act,KCNK9 inh
CC(C)c1ccc(NC(=O)CSc2ncccc2C(=O)Oc2cccc([N+](=O)[O-])c2)cc1,–,–,–,–,–,–
COc1cccc(-c2nn3c(-c4cc(C)[nH]n4)nnc3s2)c1,–,–,–,5.9,–,–
N#CCCN(C(=O)COC(=O)c1cc(S(=O)(=O)N2CCOCC2)ccc1Cl)c1ccc(F)cc1,–,–,–,–,–,–
O=C(O)c1ccc(CN2CCCCC2)o1,–,–,–,5.1,–,–
COc1cc(-c2nc3ccc(N4CCN(C)CC4)cc3[nH]2)cc(OC)c1OC,–,–,–,5.5,–,–
O=[N+]([O-])c1ccc(N(c2ccccc2)c2ccccc2)cc1,9,–,–,–,–,–
CS(=O)(=O)c1nc(-c2ccco2)cc(C(F)(F)F)n1,7,·,–,–,–,–
Cc1onc(-c2ccccc2)c1C(=O)Nc1nc(-c2ccccc2)cs1,6,–,–,–,–,–
CCOC(=O)c1c(C)oc2cc(Br)c(OC)cc12,–,–,–,9.4,–,–

# Assay outcomes: PubChem, Johns Hopkins Ion Channel Center
